Data taken from ChEMBL document CHEMBL1131456, “Synthesis, pharmacological characterization, and quantitative structure-activity relationship analyses of 3,7,9,9-tetraalkylbispidines: derivatives with specific bradycardic activity” (J Med Chem, 1998).

Key:
Cavia porcellus [1] = species on record: Cavia porcellus; test: Selectivity quotient (FRP125/SR75); assay type: functional
In short: (§1)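 Atrial selectivity quotients were calculated from the guinea pig atrial EC values as F75/SR75 and FRP125/SR75.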

[2] = Partition coefficient (logP); assay type: physicochemical; conditions: octanol/water
In short: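 Lipophilicity was measured by reversed-phase HPLC. Mobile phase was methanol/0.005 M phosphate buffer pH 4 (60/40) with 0.1% SDS and 0.1 M NaClO4, at 23.0 ± 0.5 °C, with UV detection at 205 nm.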

Cavia porcellus [3] = species on record: Cavia porcellus; test: Score point for the selectivity versus additional effect FRP.; assay type: functional
Cavia porcellus [4] = species on record: Cavia porcellus; test: Sum of the scores of decrease of the sinus rate and selectivity versus the decrease in force of contraction; assay type: functional
Cavia porcellus [5] = species on record: Cavia porcellus; test: Score value indicates selectivity versus the decrease in force of contraction; assay type: functional
Cavia porcellus [6] = species on record: Cavia porcellus; test: Selectivity quotient (F75/SR75); assay type: functional; in short: as §1
Cavia porcellus [7] = species on record: Cavia porcellus; test: In vitro activity in guinea pig atria as the functional refractory period (FRP), which is the shortest interval between a double stimulus causing a double contraction.
In short: (§2)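 Isolated guinea pig atria in oxygenated buffer at 35 °C. Right atria beat spontaneously; left atria were paced at 2 Hz with 1 ms rectangular pulses and isometric contractions were recorded. Cumulative concentration–response curves were run with up to five concentrations. EC75/EC125 is the concentration giving a 25% decrease/increase from the predrug value, reported as the geometric mean of individual ECs.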

Cavia porcellus [8] = species on record: Cavia porcellus; test: Score value indicates decrease of the sinus rate; assay type: functional
Cavia porcellus [9] = species on record: Cavia porcellus; test: In vitro activity in guinea pig atria was measured as the peak force of contraction (F) of a stimulated left atrium; assay type: functional; conditions: Cardiac atrium; in short: as §2
Rattus norvegicus [10] = test: In vivo activity in anesthetized rat was measured as heart rate which provides information on in vivo bradycardic activity; assay type: functional
In short: (§3)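 Male Wistar rats (280–360 g) under urethane (1.25 g/kg ip), intubated and breathing spontaneously. Femoral arterial pressure was recorded with needle-electrode ECG, analysed every 30 s. Compound was given by continuous femoral-vein infusion at 0.1 mL/min, with concentration raised tenfold every 10 min (3 doses). ED75/ED125 is the dose giving a 25% decrease/increase from the predrug value, reported as the geometric mean of individual EDs.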

Rattus norvegicus [11] = test: In vivo activity in anesthetized rat was measured as the diastolic arterial pressure which provides information on the peripheral resistance of the cardiovascular system and selectivity regarding bradycardia; assay type: functional, Artery; in short: as §3
Rattus norvegicus [12] = species on record: Rattus norvegicus; test: Selectivity quotient (R&T125/HR75)
Rattus norvegicus [13] = species on record: Rattus norvegicus; test: Selectivity quotient (DAP125/HR75)
Rattus norvegicus [14] = species on record: Rattus norvegicus; test: Score point for the selectivity versus additional effect R&T interval.; assay type: functional
Rattus norvegicus [15] = species on record: Rattus norvegicus; test: Total score (SS)
Rattus norvegicus [16] = species on record: Rattus norvegicus; test: Score value indicates desire effect on heart rate; assay type: functional
Rattus norvegicus [17] = test: In vivo activity in anesthetized rat was measured as the R alpha T-interval of the rat ECG which reflects the time from ventricular excitation to recovery; assay type: functional, Cardiac ventricle; in short: as §3
Cavia porcellus [18] = species on record: Cavia porcellus; test: In vitro activity in guinea pig atria was measured as rate of spontaneously beating right atrium (SR) which reflects the activity of the sinus node; assay type: functional; conditions: Cardiac atrium; in short: as §2
Rattus norvegicus [19] = species on record: Rattus norvegicus; test: Score value indicates selectivity against the undesired effect on diastolic blood pressure; assay type: functional, Artery

SMILES	logP ([2]; read-out: logP)	logP [2]	Selectivity quotient (Cavia porcellus [1])	Score (Cavia porcellus [3])	Score (Cavia porcellus [4])	Score (Cavia porcellus [5])	Selectivity quotient (Cavia porcellus [6])	EC125 (Cavia porcellus [7]) [µM]	Score (Cavia porcellus [8])	EC75 (Cavia porcellus [9]) [µM]	ED75 (Rattus norvegicus [10]) [µM/kg]	ED125 (Rattus norvegicus [11]) [µM/kg]	Selectivity quotient (Rattus norvegicus [12])	Selectivity quotient (Rattus norvegicus [13])	Score (Rattus norvegicus [14])	total score (SS) (Rattus norvegicus [15])	Score (Rattus norvegicus [16])	ED125 (Rattus norvegicus [17]) [µM/kg]	EC75 (Cavia porcellus [18]) [µM]	Score (Rattus norvegicus [19])
CN1CC2CN(C)CC(C1)C2(C)C	1.61	–	1	3	-5	-5	1	122	0	–	–	–	–	–	–	–	–	–	–	–
CCCCCCCCCCN1CC2CN(CCCCCCCCCC)CC(C1)C2(C)C	–	9.64	–	–	–	–	–	85	–	105	–	–	–	–	–	–	–	–	–	–
C1CCC(CN2CC3CN(CC4CCCCC4)CC(C2)C32CCCCC2)CC1	7.43	–	0.08	6	-3	-6	0.35	0.62	3	2.65	20	>61	0.6	>3	3	1	3	12	7.57	-2
CCCCCCN1CC2CN(C)CC(C1)C2(CC)CC	4.88	–	–	–	–	–	–	0.84	–	17.5	25	>106	0.12	>4	5	2	3	3	–	-1
C=CCCN1CC2CN(CCC=C)CC(C1)C21CCCCC1	4.49	–	2.85	2	6	0	167	1.14	6	75.1	4.9	1.5	0.12	0.31	5	2	6	0.58	0.4	-4
CCCCCCN1CC2CN(CCCCCC)CC(C1)C21CCCC1	5.47	–	0.51	3	3	-3	3.53	0.44	6	3.07	14	2.8	0.4	0.2	4	-1	3	5.6	–	-4
CCCCN1CC2CN(CC3CCCCC3)CC(C1)C2(C)C	4.98	–	0.55	3	5	-1	18.5	0.48	6	16.3	5.7	>41	0.17	>7	5	4	5	0.96	0.88	-1
CCCC1(C)C2CN(C(C)C)CC1CN(C(C)C)C2 (stereo not given)	3.53	–	1.32	3	5	0	106	2.63	5	211	4.5	>36	0.12	>8	5	5	6	0.53	1.99	-1
CCCCN1CC2CN(CCCC)CC(C1)C21CCC1	4.24	–	1.21	3	6	0	108	0.63	6	56.1	4.7	0.6	0.12	0.13	5	1	6	0.55	0.52	-5
C=CCN1CC2CN(CC=C)CC(C1)C2(C)C	2.7	–	0.5	4	3	0	>25	4.3	3	> 215	–	–	–	–	–	–	–	–	8.55	–

Continued, in another order:

logP ([2]; read-out: logP)	logP [2]	SMILES	Selectivity quotient (Cavia porcellus [1])	Score (Cavia porcellus [3])	Score (Cavia porcellus [4])	Score (Cavia porcellus [5])	Selectivity quotient (Cavia porcellus [6])	EC125 (Cavia porcellus [7]) [µM]	Score (Cavia porcellus [8])	EC75 (Cavia porcellus [9]) [µM]	ED75 (Rattus norvegicus [10]) [µM/kg]	ED125 (Rattus norvegicus [11]) [µM/kg]	Selectivity quotient (Rattus norvegicus [12])	Selectivity quotient (Rattus norvegicus [13])	Score (Rattus norvegicus [14])	total score (SS) (Rattus norvegicus [15])	Score (Rattus norvegicus [16])	ED125 (Rattus norvegicus [17]) [µM/kg]	EC75 (Cavia porcellus [18]) [µM]	Score (Rattus norvegicus [19])
7.03	–	CCCCN1CC2CN(CCCC)CC(C1)C2(CCCC)CCCC	0.53	3	0	-5	1.12	1.01	5	2.14	8.7	5.1	0.37	0.58	4	1	4	3.2	1.91	-3
4.37	–	CCCCN1CC2CN(CCCC)CC(C1)C2(C)CC (stereo not given)	0.17	5	-2	-6	0.47	0.54	4	1.52	4.6	0.57	0.13	0.12	5	1	6	0.61	3.21	-5
4.51	–	CCCC1(CCC)C2CN(C(C)C)CC1CN(C(C)C)C2	0.37	4	4	-1	18.2	0.8	5	39.6	6.4	11	0.28	1.72	4	2	5	1.8	2.18	-3
5.32	–	C=CCCN1CC2CN(CC(C)C)CC(C1)C2(CCC)CCC	1.66	3	6	0	52.5	0.73	6	23.1	3.5	2.4	0.09	0.68	6	3	6	0.32	0.44	-3
3.13	–	C=CCCN1CC2CN(CCC=C)CC(C1)C2(C)C	1.54	3	5	0	>177	1.87	5	> 215	7.1	>46	0.13	>6	5	4	5	0.94	1.21	-1
3.88	–	CCCCN1CC2CN(CCCC)CC(C1)C2(C)C	0.33	4	4	0	35	1	4	104	5.3	0.2	0.11	0.04	5	-1	5	0.57	3	-6
